Experimental data as given in ChEMBL document CHEMBL4680082 (J Med Chem, 2016).
Where “and” joins values, the source holds several entries; their conditions need not be identical. Identical values can stand only once. Calls of active or inactive are those of the source. No cut-off for these calls is given here.

How the values were obtained:
[1] = molecular target: T1, 5-hydroxytryptamine receptor 2C (Homo sapiens) (UniProt P28335); test: Agonist activity at human 5-HT2C INI receptor expressed in human HEK293 cells assessed as induction of beta-arrestin-2 recruitment incubated for 20 hrs by Tango assay relative to 5HT; type: cell-based
T1 sequence (whole entry): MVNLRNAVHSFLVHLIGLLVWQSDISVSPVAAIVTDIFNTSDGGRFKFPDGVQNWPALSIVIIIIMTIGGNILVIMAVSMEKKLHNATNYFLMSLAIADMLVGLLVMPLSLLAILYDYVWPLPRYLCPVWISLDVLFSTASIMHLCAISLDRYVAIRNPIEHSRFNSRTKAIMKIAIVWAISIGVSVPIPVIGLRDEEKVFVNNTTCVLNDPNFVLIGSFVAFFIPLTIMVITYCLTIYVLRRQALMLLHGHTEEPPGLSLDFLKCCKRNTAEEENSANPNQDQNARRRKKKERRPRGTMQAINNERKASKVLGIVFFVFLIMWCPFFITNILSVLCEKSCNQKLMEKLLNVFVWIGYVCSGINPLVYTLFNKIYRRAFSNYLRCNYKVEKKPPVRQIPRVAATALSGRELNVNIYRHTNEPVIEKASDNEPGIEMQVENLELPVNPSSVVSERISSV
Outline: (§1)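 Tango assay in HTLA cells (HEK line expressing TEV-fused β-arrestin-2 and tTA-driven luciferase) transfected with 5-HT2C INI–tTA fusion carrying a TEV site. Cells were stimulated with the same dilutions used for FLIPR, 20 h at 37 °C and 5% CO2, then lysed with Bright-Glo for 20 min at room temperature and read by luminescence. Data normalized to % 5-HT and fitted sigmoidally; n = 3 in triplicate. Bias from log(Emax/EC50).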

[2] = molecular target: T1, 5-hydroxytryptamine receptor 2C (Homo sapiens); test: Agonist activity at human 5-HT2C INI receptor expressed in human Flp-In-293 cells assessed as induction of calcium flux by measuring log (Emax/EC50) incubated for 1 hr by Fluo-4 direct dye based FLIPR assay; type: functional, cell-based
Outline: (§2)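 Calcium flux in Flp-In-293 cells stably expressing the human 5-HT2C INI isoform, Fluo-4 Direct loading for 1 h at 37 °C. Drug dilutions identical to those in the parallel Tango assay, 300 s read at 1 read/s, normalized to % 5-HT. Triplicate, mean ± SEM (n = 3). Bias factors were calculated from change in relative activity, log(Emax/EC50).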

[3] = molecular target: T1, 5-hydroxytryptamine receptor 2C (Homo sapiens); test: Agonist activity at human 5-HT2C INI receptor expressed in human HEK293 cells assessed as induction of beta-arrestin-2 recruitment by measuring log (Emax/EC50) incubated for 20 hrs by Tango assay relative to 5HT; type: cell-based; outline: as §1
[4] = molecular target: T1, 5-hydroxytryptamine receptor 2C (Homo sapiens); test: Bias factor, ratio of log(Emax/EC50) of lorcaserin to test compound for agonist activity at human 5-HT2C INI receptor expressed in human HEK293 cells assessed as induction of beta-arrestin-2 recruitment incubated for 20 hrs by Tango assay; type: cell-based; outline: as §1
[5] = molecular target: T1, 5-hydroxytryptamine receptor 2C (Homo sapiens); test: Bias factor, ratio of log(Emax/EC50) of lorcaserin to test compound for agonist activity at human 5-HT2C INI receptor expressed in human Flp-In-293 cells assessed as induction of calcium flux incubated for 1 hr by Fluo-4 direct dye based FLIPR assay; type: functional, cell-based; outline: as §2
[6] = molecular target: T1, 5-hydroxytryptamine receptor 2C (Homo sapiens); test: Agonist activity at human 5-HT2C INI receptor expressed in human Flp-In-293 cells assessed as induction of calcium flux incubated for 1 hr by Fluo-4 direct dye based FLIPR assay relative to 5-HT; type: functional, cell-based; outline: as §2
[7] = molecular target: T2, 5-hydroxytryptamine receptor 2C (Homo sapiens, UniProt P28335); test: Agonist activity at human 5-HT2C INI receptor expressed in human HEK293 cells assessed as induction of beta-arrestin-2 recruitment incubated for 20 hrs by Tango assay; type: cell-based; outline: as §1
T2 sequence (P28335 whole entry): T1 sequence (whole entry)

[8] = molecular target: T2, 5-hydroxytryptamine receptor 2C; test: Agonist activity at human 5-HT2C INI receptor expressed in human Flp-In-293 cells assessed as induction of calcium flux incubated for 1 hr by Fluo-4 direct dye based FLIPR assay; type: functional, cell-based; outline: as §2
[9] = molecular target: T1, 5-hydroxytryptamine receptor 2C (Homo sapiens); test: Induction of Gq-mediated receptor desensitization at human 5-HT2C INI receptor expressed in human Flp-In-293 cells assessed as reduction in Emax for additional 5-HT-stimulated calcium flux at <1 uM pre-incubated for 30 mins followed by drug wash out (3 times) by Fluo-4 direct dye based FLIPR assay; type: functional, cell-based; conditions: dose microM <1, time 30.0 min
[10] = molecular target: T1, 5-hydroxytryptamine receptor 2C (Homo sapiens); test: Agonist activity at human 5-HT2C receptor expressed in human Flp-In-293 cells assessed as induction of calcium flux incubated for 1 hr by Fluo-4 direct dye based FLIPR assay relative to 5-HT; type: functional, cell-based; conditions: filed as partial agonist
[11] = molecular target: T3, 5-hydroxytryptamine receptor 2A (Homo sapiens, UniProt P28223)
[12] = molecular target: T3, 5-hydroxytryptamine receptor 2A; test: Agonist activity at human 5-HT2A receptor expressed in human Flp-In-293 cells assessed as induction of calcium flux incubated for 1 hr by Fluo-4 direct dye based FLIPR assay relative to 5-HT; type: functional, cell-based; conditions: filed as agonist
[13] = molecular target: T1, 5-hydroxytryptamine receptor 2C (Homo sapiens); test: Agonist activity at human 5-HT2C INI receptor expressed in human Flp-In-293 cells assessed as increase in [3H]myo-inositol accumulation at 1 uM after 30 hrs; type: functional, cell-based; conditions: filed as partial agonist
Outline: (§3)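 PI hydrolysis: Flp-In-293 5-HT2C INI cells, 25,000/well, labelled 16-18 h with [3H]-myo-inositol (2 µCi/well) in inositol-free DMEM, washed. Drug (1 µM) in HBSS/HEPES pH 7.4 buffer for the indicated times (5 min to 40 h). LiCl (15 mM final) added 2 h before lysis with cold 50 mM formic acid at 4 °C overnight. [3H]-inositol phosphates captured on yttrium silicate beads and counted as CPM.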

[14] = molecular target: T1, 5-hydroxytryptamine receptor 2C (Homo sapiens); test: Agonist activity at human 5-HT2C INI receptor expressed in human Flp-In-293 cells assessed as increase in [3H]myo-inositol accumulation at 1 uM measured up to 5 hrs; type: functional, cell-based; conditions: filed as partial agonist, time hrs <=5; outline: as §3
[15] = molecular target: T4, 5-hydroxytryptamine receptor 2B (Homo sapiens, UniProt P41595)
[16] = molecular target: T4, 5-hydroxytryptamine receptor 2B; test: Agonist activity at human 5-HT2B receptor expressed in human Flp-In-293 cells assessed as induction of calcium flux incubated for 1 hr by Fluo-4 direct dye based FLIPR assay relative to 5-HT; type: functional, cell-based; conditions: filed as agonist
[17] = molecular target: T2, 5-hydroxytryptamine receptor 2C
[18] = molecular target: T1, 5-hydroxytryptamine receptor 2C (Homo sapiens); test: Induction of Gq-mediated receptor desensitization at human 5-HT2C INI receptor expressed in human Flp-In-293 cells assessed as reduction in Emax for [3H]myo-inositol accumulation at 1 uM after 20 hrs; type: functional, cell-based; conditions: filed as partial agonist; outline: as §3
[19] = molecular target: T1, 5-hydroxytryptamine receptor 2C (Homo sapiens); test: Agonist activity at human 5-HT2C INI receptor expressed in human Flp-In-293 cells assessed as increase in [3H]myo-inositol accumulation at 1 uM after 90 mins; type: functional, cell-based; conditions: filed as partial agonist; outline: as §3
[20] = molecular target: T1, 5-hydroxytryptamine receptor 2C (Homo sapiens); test: Agonist activity at human 5-HT2C INI receptor expressed in human Flp-In-293 cells assessed as increase in [3H]myo-inositol accumulation at 1 uM after 5 mins; type: functional, cell-based; conditions: filed as partial agonist; outline: as §3

T3 sequence (P28223 whole entry): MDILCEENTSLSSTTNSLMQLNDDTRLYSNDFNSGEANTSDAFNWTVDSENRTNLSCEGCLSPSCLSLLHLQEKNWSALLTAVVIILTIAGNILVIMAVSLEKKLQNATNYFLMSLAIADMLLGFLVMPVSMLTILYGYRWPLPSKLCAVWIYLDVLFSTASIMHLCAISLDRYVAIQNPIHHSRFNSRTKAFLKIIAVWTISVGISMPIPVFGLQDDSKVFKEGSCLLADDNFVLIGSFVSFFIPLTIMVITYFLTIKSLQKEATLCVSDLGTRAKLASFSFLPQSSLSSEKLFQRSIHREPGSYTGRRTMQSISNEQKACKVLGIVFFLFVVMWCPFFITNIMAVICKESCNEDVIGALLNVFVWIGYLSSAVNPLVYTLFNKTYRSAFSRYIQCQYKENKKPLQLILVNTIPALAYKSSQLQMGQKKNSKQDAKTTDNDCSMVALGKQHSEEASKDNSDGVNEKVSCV
T4 sequence (P41595 whole entry): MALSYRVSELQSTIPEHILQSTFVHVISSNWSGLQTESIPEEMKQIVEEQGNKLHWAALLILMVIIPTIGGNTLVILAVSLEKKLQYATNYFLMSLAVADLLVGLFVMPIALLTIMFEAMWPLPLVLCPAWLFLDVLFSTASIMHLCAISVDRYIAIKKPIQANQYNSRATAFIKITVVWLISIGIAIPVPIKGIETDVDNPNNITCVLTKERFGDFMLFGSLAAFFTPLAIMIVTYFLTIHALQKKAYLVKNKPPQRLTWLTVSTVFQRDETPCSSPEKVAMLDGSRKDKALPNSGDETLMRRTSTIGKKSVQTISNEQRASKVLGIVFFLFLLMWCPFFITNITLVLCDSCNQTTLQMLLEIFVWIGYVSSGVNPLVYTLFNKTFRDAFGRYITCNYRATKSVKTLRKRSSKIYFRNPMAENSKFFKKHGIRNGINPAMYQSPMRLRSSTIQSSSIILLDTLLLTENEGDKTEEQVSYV

Molecule `C[C@H](N)Cn1ccc2cc(F)c(Cl)cc21` has an Emax ([1]; filed as agonist) of 87%, a log(ratio) [2] of 8.65 and a log(ratio) [3] of 7.94. It also gave a Ratio [4] of 3.3, a Ratio [5] of 0.3 and an Emax ([6]; filed as agonist) of 99%. The EC50 ([7]; read-out: EC50) was 10 nM, the EC50 ([7]; read-out: pEC50 (converted)) was 10.7 nM and the EC50 [8] was 2.2 nM.
In the case of `NC[C@H]1C[C@@H]1c1c(OCCF)ccc2occc12`, the Activity [9] is reported as “inactive”, the Emax [10] is reported as 97% and the Emax [1] is reported as 28%. For the same molecule, the EC50 [11] was 22 nM, the Emax ([6]; filed as partial agonist) was 94% and the Emax [12] was 98%. For the same molecule, the EC50 ([7]; read-out: EC50) was 25 nM, the Activity [13] was “Dose-dependent effect” and the EC50 [8] was 1.2 nM. For the same molecule, the Activity [14] was “Active”, the EC50 [15] was 46 nM and the Emax [16] was 103%. The EC50 [17] was 0.603 nM and 0.59 nM, the Activity [18] was “Active” and the Activity [19] was “Active”. For the same molecule, the Activity [20] was “Active”.
